Key:
TrxR1 [1] = biological target: T1, TrxR1 (Homo sapiens, UniProt Q16881); assay: Cellular TrxR1 activity, Trx1-linked insulin end point assay; assay type: cell-based; conditions: FaDu cells, 1 μM, 3 hours
T1 sequence (Q16881 1-499 isoform Q16881-5): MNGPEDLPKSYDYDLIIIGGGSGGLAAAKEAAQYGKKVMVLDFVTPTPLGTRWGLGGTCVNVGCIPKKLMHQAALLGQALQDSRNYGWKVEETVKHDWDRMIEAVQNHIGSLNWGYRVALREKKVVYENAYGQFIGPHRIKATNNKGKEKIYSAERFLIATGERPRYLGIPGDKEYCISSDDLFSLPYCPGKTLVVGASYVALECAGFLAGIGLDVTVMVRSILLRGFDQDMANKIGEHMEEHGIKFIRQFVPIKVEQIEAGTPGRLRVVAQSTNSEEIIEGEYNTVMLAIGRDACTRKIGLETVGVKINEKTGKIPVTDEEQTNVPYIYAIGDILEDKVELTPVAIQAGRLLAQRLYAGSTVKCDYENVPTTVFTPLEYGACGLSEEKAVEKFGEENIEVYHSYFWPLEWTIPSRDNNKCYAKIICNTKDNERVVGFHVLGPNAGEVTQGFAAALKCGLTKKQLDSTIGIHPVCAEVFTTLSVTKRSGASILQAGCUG
Procedure, shortened: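 FaDu cells were seeded at 400,000 per well and treated 24 h later for 3 h at 37°C. Cells were lysed in modified RIPA buffer and protein measured by BCA. Lysate was incubated with 0.16 mM insulin, 0.33 mM NADPH and 16 μM Trx1 in TE buffer (pH 7.5) at 37°C for 0–90 min. Each time point was stopped with 7.2 M guanidine-HCl/2.5 mM DTNB and read at A412. Activity came from the A412 rise against a pure-enzyme standard curve; n = 3.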

Nrf2 = assay: pTRAF reporter, Nrf2 transcriptional activity; assay type: cell-based, human; conditions: HEK293 cells, 1 μM, 24 hours
Procedure, shortened: (§1)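 HEK293 cells were seeded at 20,000 per well on collagen I-coated plates. The next day, they were transfected overnight with 50 ng of the pTRAF-Nrf2/HIF/NFκB vector using Turbofect. Cells were then exposed for 24 h to 1 μM test compound. Positive controls were auranofin (1 μM) for Nrf2 and TNF-α (20 ng/ml) for NFκB. After 30 min Hoechst (40 ng/ml), per-well reporter fluorescence was quantified by high-content imaging.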

[2] = biological target: T2, ~55-kDa band (TrxR1) in A549 cell lysates (Homo sapiens, UniProt Q16881); assay: DG-8 competition assay in A549 cell lysates; assay type: binding; conditions: compound 0.5 to 50 μM 30 min, then DG-8 5 μM 30 min
T2 sequence (Q16881 1-499 isoform Q16881-5): T1 sequence (Q16881 1-499 isoform Q16881-5)
Procedure, shortened: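 A549 lysate (30 μg) was preincubated with test compound (0.5 to 50 μM) for 30 min, then with the dansyl-tagged probe (5 μM) for 30 min. Samples in LDS buffer with 100 mM DTT were heated at 95°C for 5 min and run on 10% bis-tris gels. The ~55-kDa band was imaged by UV dansyl fluorescence.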

TrxR1 [3] = biological target: T1, TrxR1; assay: Recombinant TrxR1 insulin reduction assay; assay type: biochemical; conditions: with NADPH, Trx1 used to reduce insulin
Procedure, shortened: (§2)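 Test compound was preincubated for 75 min with 10 nM TrxR1 or 10 nM TrxR2, plus BSA (0.1 mg/ml) and 250 μM NADPH. Then 25 μM Trx1 (TrxR1) or Trx2 (TrxR2) and 160 μM insulin were added. NADPH consumption was followed at A340 for 20 min.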

[4] = system: STAT-driven luciferase expression; assay: STAT-dependent luciferase in HEK293-shScramble and HEK293–shPrx1 + Prx2; assay type: cell-based, human; conditions: IL6 50 ng/ml + sIL6R 100 ng/ml
NFκB = assay: pTRAF reporter, NFκB transcriptional activity; assay type: cell-based, human; conditions: HEK293 cells, 1 μM, 24 hours
Procedure, shortened: as §1

TrxR2 = TrxR2 (Homo sapiens, UniProt Q9NNW7); assay: Recombinant TrxR2 insulin reduction assay; assay type: biochemical; conditions: with NADPH, Trx2 used to reduce insulin
Chain of TrxR2 (Q9NNW7 37-524, species assumed): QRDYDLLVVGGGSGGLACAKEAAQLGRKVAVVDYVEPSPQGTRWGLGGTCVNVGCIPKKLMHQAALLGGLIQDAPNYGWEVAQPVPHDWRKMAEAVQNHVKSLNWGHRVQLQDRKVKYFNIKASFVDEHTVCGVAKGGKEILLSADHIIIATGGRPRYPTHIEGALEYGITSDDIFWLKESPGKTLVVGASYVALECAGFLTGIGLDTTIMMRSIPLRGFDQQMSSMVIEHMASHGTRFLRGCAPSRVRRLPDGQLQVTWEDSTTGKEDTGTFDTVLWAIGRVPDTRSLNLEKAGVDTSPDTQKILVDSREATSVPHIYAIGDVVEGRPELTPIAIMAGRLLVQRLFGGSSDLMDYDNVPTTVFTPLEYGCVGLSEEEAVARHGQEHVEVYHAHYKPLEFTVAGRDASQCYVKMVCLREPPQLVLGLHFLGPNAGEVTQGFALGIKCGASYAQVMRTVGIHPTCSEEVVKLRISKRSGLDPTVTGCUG
Procedure, shortened: as §2

competition with DG-8 for binding to the ~55-kDa band [2]	inhibition of recombinant TrxR1 activity (TrxR1 [3])	inhibition of cellular TrxR1 activity (TrxR1 [1])	inhibition of recombinant TrxR2 activity (TrxR2)	Compound	effect on cellular TrxR1 activity (TrxR1 [1])	Nrf2 activation (Nrf2)	luciferase inhibition in control versus Prx1 + Prx2 knockdown cells [4]	NFκB activation (NFκB)
could compete with DG-8 for binding	potently inhibited the activity of TrxR1	approximately 40%		O=[N+]([O-])c1ccc2c(c1)S(=O)(=O)C=C2 [Stattic]		clearly triggered Nrf2 activation	more potently inhibited luciferase expression in the control cells	little effect on NFκB activation
potently outcompeted the probe				COc1ccc([N+](=O)[O-])c(S(=O)(=O)c2ccc(Cl)cc2)n1 [TRi-1]			more potently inhibited luciferase expression in the control cells	
potently outcompeted the probe	potently inhibited the activity of TrxR1		the only compound that inhibited TrxR2	CC(=O)OC[C@H]1O[C@@H]([S-])[C@H](OC(C)=O)[C@@H](OC(C)=O)[C@@H]1OC(C)=O.CCP(CC)CC.[Au+] [auranofin]				

Compound	competition with DG-8 for binding to the ~55-kDa band [2]	inhibition of recombinant TrxR1 activity (TrxR1 [3])	inhibition of cellular TrxR1 activity (TrxR1 [1])	inhibition of recombinant TrxR2 activity (TrxR2)	effect on cellular TrxR1 activity (TrxR1 [1])	Nrf2 activation (Nrf2)	luciferase inhibition in control versus Prx1 + Prx2 knockdown cells [4]	NFκB activation (NFκB)
CN(CC(=O)N(Cc1ccc(C2CCCCC2)cc1)c1ccc(C(=O)O)c(O)c1)S(=O)(=O)c1c(F)c(F)c(F)c(F)c1F [BP1-102]	not able to compete with the probe	did not fully inhibit the enzymatic activity of TrxR1			did not appreciably alter the TrxR1 activity	did not activate Nrf2		

— article PMC7083616 (Science Advances, 2020)
